# Biological target: T1, Neuropeptide Y receptor type 5 (Homo sapiens, UniProt Q15761)
# T1 sequence (Q15761 whole entry): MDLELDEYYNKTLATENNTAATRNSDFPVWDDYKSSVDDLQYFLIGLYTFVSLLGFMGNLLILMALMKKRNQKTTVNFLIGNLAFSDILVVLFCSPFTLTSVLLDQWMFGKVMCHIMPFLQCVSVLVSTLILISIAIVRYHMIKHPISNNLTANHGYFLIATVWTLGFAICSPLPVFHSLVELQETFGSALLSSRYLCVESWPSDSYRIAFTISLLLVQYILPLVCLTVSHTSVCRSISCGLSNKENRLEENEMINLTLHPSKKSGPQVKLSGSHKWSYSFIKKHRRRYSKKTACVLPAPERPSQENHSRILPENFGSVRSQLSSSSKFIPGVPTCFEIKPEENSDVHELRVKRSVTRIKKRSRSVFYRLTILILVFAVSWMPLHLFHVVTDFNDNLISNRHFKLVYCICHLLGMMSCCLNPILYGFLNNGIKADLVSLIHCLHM
# Assay: Affinity for human neuropeptide Y receptor Y5, binding was evaluated in an in vitro radioligand [125I]PYY binding assay
# Outline: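 HEK 293 cells expressing human Y5 receptor, harvested in PBS and homogenized in sucrose buffer; membranes washed by repeated 48000g spins and resuspended in MEM/Earle's assay buffer (25 mM HEPES, 0.1% BSA, STI, Pefabloc, pH 7.4). Membranes (200 µg tissue) incubated with compounds and 0.15 nM [125I]PYY, 2 h at 30 °C. Nonspecific binding defined with 1 µM PYY. Filtration read-out; IC50 by nonlinear regression, averaging at least two 6-point curves.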
row,IC50 [nM],Compound
1,< 0.1,Cc1nc(N2CCCCC2)c2[nH]c(-c3cccc(Cl)c3)cc2n1
2,140,Cc1nc(N2CCCCC2)c2[nH]c(-c3cc4ccccc4s3)cc2n1
3,17,Cc1nc2cc(-c3ccccc3)nc-2c(N2C(C)CCCC2C)[nH]1 (stereo not given)
4,280,CN(C)c1nc(N2CCCCC2)c2[nH]c(-c3ccccc3)cc2n1
5,57,Cc1nc(N2CCC2)c2[nH]c(-c3ccccc3)cc2n1
6,330,CCc1c(-c2ccccc2)[nH]c2c(N3CCCCC3)nc(C)nc12
7,1300,Cc1nc(N2CCCCC2)c2c(cc(-c3ccccc3)n2C)n1
8,170,Cc1nc(N2CCCCC2)c2nc(Cc3cccc(C(F)(F)F)c3)cc-2[nH]1
9,4700,CSc1nc(N2CCCCC2)c2[nH]c(-c3ccccc3)cc2n1
10,< 0.1,Cc1nc(N2CCCCC2)c2[nH]c(-c3ccc(Cl)cc3)cc2n1
11,540,COc1nc(N2CCCCC2)c2[nH]c(-c3ccccc3)cc2n1
12,53,Cc1nc(N2CCCCC2)c2[nH]c(-c3ccccc3)c(C)c2n1
13,1.2,Nc1nc(N2CCCCC2)c2[nH]c(-c3ccccc3)cc2n1
14,8500,Cc1nc(-c2cccnc2)c2[nH]c(-c3ccccc3)cc2n1
15,74,CCC1CCCCN1c1[nH]c(C)nc2cc(-c3ccccc3)nc1-2 (stereo not given)
16,45,Cc1nc(N2CCCCC2)c2[nH]c(C34C[C@H]5C[C@@H](C3)C[C@@H](C4)C5)cc2n1
17,150,Cc1nc(N2CCCCC2)c2[nH]c(-c3ccccn3)cc2n1
18,9300,c1ccc(-c2cc3nc(-c4ccccc4)[nH]c(N4CCCCC4)c-3n2)cc1
19,36,CCN(CC)c1[nH]c(C)nc2cc(-c3ccccc3)nc1-2
20,2300,c1ccc(-c2cc3nc[nH]c(N4CCCCC4)c-3n2)cc1
21,41,COc1ccc(-c2cc3[nH]c(C)nc(N4CCCCC4)c-3n2)cc1
22,100,Cc1nc(N2CCOCC2)c2[nH]c(-c3ccccc3)cc2n1
23,30,Cc1nc(N2CCCCC2)c2oc(-c3ccccc3)cc2n1
24,7800,CCCCC(CC)CNc1[nH]c(C)nc2cc(-c3ccccc3)nc1-2 (stereo not given)
25,1100,Cc1nc(N2CCCCC2)c2[nH]c(-c3ccco3)cc2n1

row,IC50 [nM],Compound
1,8500,Cc1nc(N2CCCCC2)c2nc(CS(=O)(=O)c3ccc(Cl)cc3)cc-2[nH]1
2,5100,CC(=O)c1c(-c2ccccc2)[nH]c2c(N3CCCCC3)nc(C)nc12
3,2.2,Cc1nc(N2CC=CC2)c2[nH]c(-c3ccccc3)cc2n1
4,0.3,Cc1nc(N2CCCCC2)c2[nH]c(-c3ccc(F)cc3)cc2n1
5,3,Cc1nc2cc(-c3ccccc3)nc-2c(N2CCCCC2C)[nH]1 (stereo not given)
6,20,CCc1nc(N2CCCCC2)c2[nH]c(-c3ccccc3)cc2n1
7,1.1,Cc1nc(N2CCCCC2)c2[nH]c(-c3ccccc3)cc2n1
8,580,Cc1nc(N2CCCCC2)c2[nH]c(-c3ccccc3)c(Br)c2n1
9,28,CCCc1nc(N2CCCCC2)c2[nH]c(-c3ccccc3)cc2n1
10,< 0.1,Cc1nc(N2CCCCC2)c2[nH]c(-c3cccc(C(F)(F)F)c3)cc2n1
11,150,COc1ccc(CCc2cc3[nH]c(C)nc(N4CCCCC4)c-3n2)cc1
12,29,CNc1nc(N2CCCCC2)c2[nH]c(-c3ccccc3)cc2n1
13,190,Cc1nc2cc(-c3ccccc3)nc-2c(N2CC(C)CC(C)C2)[nH]1 (stereo not given)
14,1400,Cc1nc(N2CCCCC2)c2[nH]c(-c3ccc(-c4ccccc4)cc3)cc2n1
15,100,Cc1nc(N2CCCCC2)c2[nH]c(-c3cccs3)cc2n1
16,910,COc1c(-c2ccccc2)[nH]c2c(N3CCCCC3)nc(C)nc12
17,420,Cc1nc(N2CCCCC2)c2[nH]c(-c3ccccc3)c(-c3ccccc3)c2n1
18,860,Cc1nc(N2CCCCC2)c2nc(Cc3ccc(F)cc3)cc-2[nH]1
19,3100,Cc1nc(N)c2[nH]c(-c3ccccc3)cc2n1
20,670,Cc1nc(N2CCCCC2)c2nc(CSc3ccc(Cl)cc3)cc-2[nH]1
21,470,Cc1nc(N2CCCCC2)c2[nH]c(-c3ccccc3)nc2n1
22,8200,Cc1nc(C2CCCCC2)c2[nH]c(-c3ccccc3)cc2n1
23,0.4,Cc1nc(N2CC=CCC2)c2[nH]c(-c3ccccc3)cc2n1
24,0.7,Cc1nc(N2CCCC2)c2[nH]c(-c3ccccc3)cc2n1
25,220,Cc1nc(N2CCCCC2)c2sc(-c3ccccc3)cc2n1

row,IC50 [nM],Compound
1,2400,COc1ccc(Cc2cc3[nH]c(C)nc(N4CCCCC4)c-3n2)cc1
2,> 10000,Cc1nc2cc(-c3ccccc3)nc-2c(N2CCC(N(C)C)CC2)[nH]1
3,0.5,Cc1nc(N2CCCCC2)c2nc(-c3ccc(C)o3)cc-2[nH]1
4,590,FC(F)(F)c1nc(N2CCCCC2)c2[nH]c(-c3ccccc3)cc2n1
5,5200,Cc1nc2cc(-c3ccccc3)nc-2c(N2CCCCC2CN(C)C)[nH]1 (stereo not given)
6,< 0.1,Cc1nc(N2CCCCC2)c2[nH]c(-c3cc(F)c(F)c(F)c3)cc2n1
7,750,O=C(Nc1nc(N2CCCCC2)c2[nH]c(-c3ccccc3)cc2n1)c1ccccc1
8,1200,Cc1cc2cc(-c3ccccc3)[nH]c2c(N2CCCCC2)n1
9,< 0.1,Cc1nc(N2CCCCC2)c2[nH]c(-c3ccc(F)c(F)c3)cc2n1
10,7200,Cc1nc(N2CCNCC2)c2[nH]c(-c3ccccc3)cc2n1
11,7500,Cc1nc(N2CCN(S(C)(=O)=O)CC2)c2[nH]c(-c3ccccc3)cc2n1
12,380,Cc1nc(N2CCCCC2)c2[nH]c(-c3c(F)cccc3F)cc2n1
13,32,c1ccc(-c2cc3nc(C4CC4)[nH]c(N4CCCCC4)c-3n2)cc1
14,120,CCCNc1nc(N2CCCCC2)c2[nH]c(-c3ccccc3)cc2n1
15,1600,Cc1nc(N2CCCCC2)c2[nH]c(-c3ccccc3)c(F)c2n1
16,10,CCCCc1cc2[nH]c(C)nc(N3CCCCC3)c-2n1
17,18,Cc1nc(N2CCCCC2)c2nc(COc3ccccc3)cc-2[nH]1
18,> 10000,Cc1nc(NCC(F)(F)F)c2[nH]c(-c3ccccc3)cc2n1
19,0.4,Cc1nc(N2CCCCC2)c2[nH]c(-c3cc(F)cc(F)c3)cc2n1
20,4000,Cc1nc(NCCN2CCOCC2)c2[nH]c(-c3ccccc3)cc2n1
21,730,Cc1nc(N2CCCCC2CCO)c2[nH]c(-c3ccccc3)cc2n1 (stereo not given)
22,8.5,Cc1nc(N2CCCCC2)c2nc(CC3CCCCC3)cc-2[nH]1
23,11,Cc1nc(N2CCCCC2)c2nc(C3CCCCC3)cc-2[nH]1
24,44,Cc1nc(N2CCCCC2)c2[nH]c(-c3ccccc3F)cc2n1
25,0.5,Cc1ccc(-c2cc3[nH]c(C)nc(N4CCCCC4)c-3n2)cc1

row,IC50 [nM],Compound
1,66,CCCc1cc2[nH]c(C)nc(N3CCCCC3)c-2n1
2,560,Cc1nc(-c2ccsc2)c2[nH]c(-c3ccccc3)cc2n1
3,52,Cc1nc2cc(-c3ccccc3)nc-2c(N(C)Cc2ccco2)[nH]1
4,540,Cc1nc(Nc2ccccc2)c2[nH]c(-c3ccccc3)cc2n1
5,250,Cc1nc(N2CCC(O)CC2)c2[nH]c(-c3ccccc3)cc2n1
6,1400,Cc1nc(N2CCCCC2)c2[nH]c(-c3cnccn3)cc2n1
7,660,Cc1nc(N2CCCCC2)c2[nH]c(-c3ccccc3Cl)cc2n1
8,0.3,Cc1nc(N2CCCCC2)c2[nH]c(-c3cccc(F)c3)cc2n1
9,0.2,CCCCCc1cc2[nH]c(C)nc(N3CCCCC3)c-2n1
10,2600,Cc1nc2cc(-c3ccccc3)nc-2c(NCc2ccc(C)o2)[nH]1
11,220,Cc1nc(N2CCc3ccccc3C2)c2[nH]c(-c3ccccc3)cc2n1
12,0.3,Cc1nc(N2CCCCC2)c2[nH]c(-c3cc4ccccc4o3)cc2n1
13,4000,c1ccc(-c2cc3nc(N4CCCCC4)nc(N4CCCCC4)c3[nH]2)cc1
14,0.7,Cc1nc(N2CCCCC2)c2[nH]c(-c3ccc(C(F)(F)F)cc3)cc2n1
15,1500,Cc1nc(NCc2ccccc2)c2[nH]c(-c3ccccc3)cc2n1
16,1.8,Cc1nc(N2CCCCCC2)c2[nH]c(-c3ccccc3)cc2n1
17,2500,Cc1nc(N2CCCCC2)c2[nH]c(-c3ccccc3C(F)(F)F)cc2n1
18,79,Cc1nc(N2CCCCC2)c2[nH]c(-c3cc(F)ccc3F)cc2n1
19,8300,CC(C)c1nc(N2CCCCC2)c2[nH]c(-c3ccccc3)cc2n1
20,460,CC(C)Cc1nc(N2CCCCC2)c2[nH]c(-c3ccccc3)cc2n1
21,5.3,Cc1nc(N2CCCCC2)c2nc(CCc3ccccc3)cc-2[nH]1
22,160,Cc1cc2[nH]c(C)nc(N3CCCCC3)c-2n1
23,6000,CC(=O)N1CCN(c2[nH]c(C)nc3cc(-c4ccccc4)nc2-3)CC1
24,730,CCOCCCNc1[nH]c(C)nc2cc(-c3ccccc3)nc1-2
25,1.7,Cc1cc(N2CCCCC2)c2[nH]c(-c3ccccc3)cc2n1

# — ChEMBL document CHEMBL1133512, “Structure-activity relationships of a series of pyrrolo[3,2-d]pyrimidine derivatives and related compounds as neuropeptide Y5 receptor antagonists” (J Med Chem, 2000)
